From PubChem BioAssay
PvdQ acylase: blocks Pseudomonas aeruginosa PvdQ acylase activity; purified PvdQ acylase, fluorescence plate reader; inhibition, % at 10 µM; 340,000 tested, 0.063% active; in the data active = inhibition above about 30%, passing the limit was not always enough; inconclusive = no clear call, values can overlap the other calls;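 also: 0% = vehicle neutral wells and 100% = reference inhibitor wells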
SR-BI DiI inh: blocks mouse SR-BI lipid uptake from DiI-HDL | inhibition, % at 12.5 µM | Q61009 | ldlA[mSR-BI] CHO cells, DiI-HDL uptake fluorescence, 3 h | 320,000 tested, 0.96% active;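 active = mean replicate inhibition of at least 70% and a set share of replicates each scoring 70 or more; inconclusive = meets just one of the two criteria; inactive = fails both criteria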;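 also: 0% = median of neutral control wells and 100% = median of positive control wells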
Target sequence (Q61009 whole entry, looked up): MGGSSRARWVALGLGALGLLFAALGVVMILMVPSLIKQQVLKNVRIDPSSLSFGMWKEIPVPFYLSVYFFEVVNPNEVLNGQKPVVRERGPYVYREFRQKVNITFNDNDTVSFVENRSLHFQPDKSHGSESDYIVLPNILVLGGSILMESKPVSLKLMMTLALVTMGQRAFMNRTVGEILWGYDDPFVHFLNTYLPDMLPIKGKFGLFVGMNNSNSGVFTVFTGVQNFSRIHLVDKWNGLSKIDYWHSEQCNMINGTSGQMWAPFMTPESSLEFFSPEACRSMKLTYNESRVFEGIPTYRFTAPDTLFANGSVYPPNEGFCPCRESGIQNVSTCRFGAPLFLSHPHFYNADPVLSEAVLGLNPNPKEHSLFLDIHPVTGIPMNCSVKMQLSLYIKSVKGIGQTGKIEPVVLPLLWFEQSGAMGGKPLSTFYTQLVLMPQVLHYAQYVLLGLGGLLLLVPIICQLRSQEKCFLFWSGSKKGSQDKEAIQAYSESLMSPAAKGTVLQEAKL
SR-BI uptake up: SR-BI HDL lipid transfer activation | CHO ldlA[mSR-BI] cells, DiI-HDL uptake fluorescence, 3 h; 100 = double the neutral-control signal | activation, % at 12.5 µM | 320,000 tested, 0.096% active | AID 504775;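 active = mean replicate activation of at least 60% and every replicate at or above 60%; inconclusive = mean or all-replicate condition met, but not both; inactive = mean below 60% and not all replicates reaching 60%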;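 also: 0% = median plate neutral-control signal and 100% = twice that signal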
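Material – SR-BI-overexpressing, LDLR-lacking CHO cells · Medium – BSA-supplemented, HEPES-buffered Ham's F12, pH 7.4 · Doses – single concentration · Times – compound with DiI-HDL co-incubation, 3 h at 37 °C · Measured by – bottom-read fluorescence, 550/595 nm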
XiGFP reactiv: X-chromosome reactivation activator; XiGFP mouse fibroblasts, % GFP-positive cells imaging, 3 d; cells co-treated with 5-aza-dC sensitizer; scaled so ellipticine positive control = 100%; 360,000 tested, 0.055% active; AID 743238; activation, % at 7.58 µM;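 active = mean normalized replicate activation at least 10% and every replicate at or above 10%; inconclusive = only one of the two criteria met; inactive = mean below 10% and not all replicates reach 10%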;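 also: 0% = median of on-plate neutral control wells and 100% = ellipticine 6 µM median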
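System: XiGFP fibroblasts, SV40-immortalized. Medium: DMEM plus 5-aza-dC sensitizer. Doses: single point. Timing: 3 d treatment, 15 min room-temperature fixation. Control set: ellipticine 6 µM.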
dFosB act: enhances mouse delta FosB homodimer DNA binding; AID 493131; activation, % at 25 µM; P13346; 340,000 tested, 0.99% active; purified delta FosB, TAMRA-CDK5 oligo fluorescence polarization; percent of positive-control signal above neutral wells;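 active = mean activation above about 17%, with every replicate also reaching it, limit read from the data, passing the limit was not always enough; inconclusive = only one of the two conditions met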
rRNA inh HTS: inhibitors of bacterial rRNA selective over humanized ribosomes. E. coli WT GFP vs humanized-ribosome RFP mutants, fluorescence, 24 h; active compounds read low; DMSO median 0, no signal -100. GFP signal change (wild-type ribosome), % (concentration not given with the values). 350,000 tested, 1.6% active;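 active = significant combined selectivity score with lowered wild-type GFP, culture density cut under 30%, mutant RFP and density less affected; inactive = any of these conditions unmet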
Numbers without * were called inactive; ? = inconclusive; · = no result given. A selection: hits, their analogues and other compounds. The true share with any hit is near 2.6%.

SMILES	PvdQ acylase	SR-BI DiI inh	SR-BI uptake up	XiGFP reactiv	dFosB act	rRNA inh HTS
O=C(O)c1ccc(Oc2ccc([N+](=O)[O-])cc2)c([N+](=O)[O-])c1	-12	-22	22	0	-1	-9.6*
O=C(N/N=C/c1cc([N+](=O)[O-])ccc1O)c1cccc(NC(=O)c2cccc(Cl)c2)c1	5	-7	7	0	57*	8
C[C@@H]1CN([C@@H](C)CO)C(=O)c2cc(NS(=O)(=O)c3cccs3)ccc2O[C@@H](C)CCCCO[C@H]1CN(C)S(=O)(=O)c1ccccc1	·	·	·	0	·	-1
O=[N+]([O-])c1cccnc1Sc1ccc(Cl)cc1	47*	11	-11	0	-3	4
Cc1ccc(S(=O)(=O)N2CCN(C(=O)COC(=O)c3ccc(Cl)nc3)CC2)c(C)c1	-19	-3	3	0	32*	13
O=C(Nc1ccc(Cl)cc1)N1C[C@@H]2[C@H](c3ccccc31)[C@@H](CO)N2C(=O)c1ccccn1	·	·	·	0	·	-25*
CC(=O)Nc1ccc(Nc2nc(-c3ccccc3)nc3ccccc23)cc1	-4	31	-31	0	-9	-31
O=C(NCCC1=CCCCC1)C1CCC(CNS(=O)(=O)c2ccccc2)CC1 (stereo unspecified)	-4	26	-26	1	-2	·
COc1cc(NC(=O)Nc2ccc(Cl)c(Cl)c2)c(C(=O)O)cc1OC	-10	·	·	0	-7	-40*
CCC(=NNC(=O)c1ccc2c(c1)nc(C)n2CC)c1cc(F)ccc1O	-5	114*	-114	0	-3	·
COCc1cc(/C=N\NC(=O)COc2ccccc2)ccc1OC	-5	-6	6	0	-5	-27*
O=C(O)c1cccc(-c2ccc(/C=N/Nc3ccc([N+](=O)[O-])cc3)o2)c1	5	-21	21	0	-7	-38*
C[C@H]1CCCCO[C@@H](CN(C)Cc2ccc(C(F)(F)F)cc2)[C@@H](C)CN([C@@H](C)CO)C(=O)c2cc(NC(=O)c3ccccc3)ccc2O1	·	·	·	0	·	-2
O=c1oc2ccccc2c(N2CCCC2)c1CN1CCCC1	4	-8	8	·	-1	-18*
COc1ccc2nc(NC(=O)C3COc4ccccc4O3)sc2c1 (stereo unspecified)	-12	8	-8	0	?	-38
O=C(COc1ccccc1F)Nc1ccccc1C(=O)NC1CC1	-11	14	-14	0	2	9
COc1ccc(OC)c(-c2csc(NC(=O)Cc3ccccc3)n2)c1	-15	·	·	0	-4	-49
CCN1/C(=C\C=C(C(C)=O)C(C)=O)Sc2ccccc21	-1	37	-37	0	-12	-5
CCNc1ccc(C(=O)OCC)cc1NC(=O)c1cccc(N(C)C)c1	5	86*	-86	·	-3	-19
Cc1ccccc1NC(=O)C1CCC(=O)N1 (stereo unspecified)	-15	69	-69	0	-4	9
CCCCC(=O)N/N=C/c1ccc(-c2ccc([N+](=O)[O-])cc2)o1	6	21	-21	0	-5	-6
Cc1ccc(N=C(c2cccs2)N2CCOCC2)cc1	-12	35	-35	·	0	·
CC1(Oc2ccc(Cl)cc2)CCN(Cc2ccc(OC(F)(F)F)cc2)C1 (stereo unspecified)	·	·	·	0	·	-18
C[C@@H]1CN([C@@H](C)CO)S(=O)(=O)c2ccc(C#CC3CCCC3)cc2O[C@H]1CN(C)C(=O)Cc1ccccc1	·	·	·	-1	·	0
O=C(Nc1cc(Cl)ccn1)C1(c2ccccc2)CC1(Cl)Cl (stereo unspecified)	-5	8	-8	0	-8	-42*
SMILES	PvdQ acylase	SR-BI DiI inh	SR-BI uptake up	XiGFP reactiv	dFosB act	rRNA inh HTS
COc1ccc(-c2cc(C(F)(F)F)n3nc(C(=O)NCCCn4ccnc4)cc3n2)cc1	3	64	-64	·	-27	·
Cc1cc(NC(=O)c2cccc(S(=O)(=O)N(C)C)c2)n(-c2ccccn2)n1	-7	46	-46	·	-65	·
CCOc1ccc(CN(C)CC(=O)Nc2cccc3ccccc23)cc1OC	-14	17	-17	0	2	-24*
Cc1ccccc1Nc1nc(N)nc(-c2oc3ccccc3c2C)n1	-5	28	-28	0	9	-36*
O=C(C[C@@H]1CC[C@@H]2[C@H](COC[C@H](O)CN2Cc2ccc(Cl)cc2)O1)NCCc1ccccc1	·	·	·	0	·	-5
O=C(O)CC1S/C(=N\N=C2\C(=O)Nc3ccccc32)N(c2ccc(O)cc2)C1=O (stereo unspecified)	-14	·	·	0	-8	1
Cc1[nH]n(-c2cccc(Cl)c2)c(=O)c1C=NCC(C)C	2	31	-31	0	-2	-21*
CN(C)CC(=O)N1[C@H](CO)[C@@H](c2ccccc2)C12CN(CC1CCOCC1)C2	·	·	·	0	·	1
O=C(COC(=O)c1cc(=O)[nH]c2ccccc12)NCc1ccc(F)cc1	-5	-7	7	0	-10	1
CC[n+]1c(/C=C/c2ccc(N(C)C)cc2)ccc2ccccc21	5	8	-8	0	53*	-71
Cc1ccc(S(=O)(=O)N(C)CC(=O)OCC(=O)c2ccc3c(c2)NC(=O)CO3)cc1	-11	-5	5	1	-1	-2
Cn1nc(C(C)(C)C)c([N+](=O)[O-])c1C(=O)Nc1ccc(Br)cc1	13	33	-33	0	3	-26*
CN(C)c1nc(Nc2ccc(F)cc2)nc(Oc2ccc(F)cc2)n1	-14	33	-33	0	2	-23
COc1ccc(N2CCN(C3CC(=O)N(Cc4ccc(N5CCCC5=O)cc4)C3=O)CC2)cc1 (stereo unspecified)	-11	-4	4	·	-8	·
Cc1cccc(/C=C2/Sc3ccc(C(=O)NCCCN4CCOCC4)cc3NC2=O)c1	-10	-9	9	0	33*	1
COc1ccc(CCN2C(=O)c3ccccc3C2c2nnnn2Cc2ccccc2)cc1OC (stereo unspecified)	·	·	·	0	·	-21*
CCOC(=O)c1ccc(NC(=S)N2CCSC2c2c(F)cc(F)cc2F)cc1 (stereo unspecified)	5	23	-23	0	-2	-28*
COc1ccc(-c2cc(C(=O)NCC3CCCO3)c3ccccc3n2)cc1 (stereo unspecified)	-12	63	-63	0	-16	-2
O=C(NNC(=S)NC(=O)c1ccccc1[N+](=O)[O-])c1ccccc1O	5	84*	-84	0	3	-36
CCN1CCN(C(=O)CSc2nc(N)cc(N)n2)CC1	-14	-19	19	0	1	19
